# Measured values: publication PMC12138107 (Acta Pharmaceutica Sinica. B, 2025)
# Test system: L02 cells
# Assay: In vitro cytotoxicity assay on normal L02 cells
# Type: cell-based
# Conditions: 10 μmol/L, 24 h, CCK8
# Outline: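 L02 cells grown in DMEM with 10% FBS and 1% penicillin-streptomycin at 37 °C, 5% CO2. Seeded at 5 × 10^3 cells/well, then 24 h before test compound at 10 μmol/L was added for another 24 h. Medium removed, 10% CCK8 added for 1 h at 37 °C. Absorbance read and viability calculated.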
smiles,measurement,value
COc1nc(OCc2cccc(-c3ccccc3)c2C)ccc1CNCCNC(C)=O [BMS-202],Cytotoxicity on normal L02 cells,obvious cytotoxicity
